A selection: hits, their analogues and other compounds. The true share with any hit is near 3.2%.
MEKK3 PB1 HTS – modulators of MEKK3-MEK5 PB1 binding, primary screen, biochemical, wildtype MEKK3, multiplex bead flow cytometry, Alexa488-MEK5 | Mitogen-activated protein kinase kinase kinase 3 (Homo sapiens), Q99759 | bead-based flow cytometry, Alexa488-MEK5 binding to MEKK3; actives lie on both sides; 0 = blocked by unlabeled MEK5, 100 = vehicle | binding response (% of control), % at 10 µM | 290,000 tested, 1.4% active | AID 1529, 2009;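 active means binding response more than 3 SD above or below the average of its plate-row segment, actives on both sides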;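 further: Alexa488 bead fluorescence after subtracting the streptavidin-only scavenger bead signal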
Apaf1 inhib – inhibitors of human Apaf-1 apoptosome, primary screen, biochemical, DEVD-Rh110 fluorescence, uHTS; inhibition, % at 20 µM; reconstituted apoptosome caspase-3 activity; AID 489030, 2010; 330,000 tested, 0.71% active; Apoptotic protease-activating factor 1 (Homo sapiens), O14727; active means inhibition of at least 40% at 20 µM;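 further: plate controls were DMSO wells for no effect and DEVD-CHO caspase inhibitor wells for full effect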
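detection = Rh110 fluorescence intensity | test system = biochemical Apaf-1 apoptosome reconstitution | also added = cytochrome c and DEVD-Rh110 substrate | schedule = 30 min plus 50 min, RT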
DSG3 Ab inh – inhibitors of pemphigus antibody binding to DSG3, primary screen, biochemical, bead-based, flow cytometry, scFv-GFP | 310,000 tested, 0.48% active | DSG3-coupled beads, scFv-anti-DSG3-GFP binding; active compounds read low | Desmoglein-3 (Homo sapiens), P32926 | binding (percent of control), % at 10 µM;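 active means binding more than 3 SD below its plate's average and above zero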;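 further: hits lower antibody fragment binding to DSG3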
MEKK2 WT-MEK5 – modulators of MEK5 binding to wildtype MEKK2, primary screen, biochemical, multiplex bead flow cytometry, Alexa488-MEK5. binding response (% of control), % at 10 µM. Alexa488-MEK5 binding to MEKK2 WT; actives lie on both sides. Mitogen-activated protein kinase kinase kinase 2 (Homo sapiens), Q9Y2U5. AID 1531, 2009. 290,000 tested, 1.1% active; in the data active means binding response below about 67% or above about 130%
MEKK2 mut-MEK5 – MEK5 binding signal on mutant MEKK2 PB1, primary screen, biochemical, multiplex bead flow cytometry, Alexa488-MEK5; Alexa488-MEK5 binding to MEKK2 mutant; percent response, % at 10 µM; 290,000 tested, 0.35% active; AID 1530, 2009; in the data active means percent response above about 24%, passing the limit was not always enough
UBC13 polyUb – UBC13 polyubiquitin chain formation inhibitors, primary screen, biochemical, TR-FRET, uHTS; Ubiquitin-conjugating enzyme E2 N (Homo sapiens), P61088; inhibition, % at 20 µM; 330,000 tested, 0.47% active; AID 485273, 2010; in the data active means inhibition above about 45%, passing the limit was not always enough
Target sequence (P61088 whole entry, looked up): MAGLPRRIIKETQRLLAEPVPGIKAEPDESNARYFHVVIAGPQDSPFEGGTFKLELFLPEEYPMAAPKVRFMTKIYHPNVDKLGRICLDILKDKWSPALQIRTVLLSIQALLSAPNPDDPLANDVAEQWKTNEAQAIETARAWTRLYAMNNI
* = called active by the depositor.

What do the screens show for `O=C(NCc1ccccc1Cl)c1cc([N+](=O)[O-])ccc1Cl`?
MEKK3 PB1 HTS: 100; Apaf1 inhib: -8; DSG3 Ab inh: 72*; MEKK2 WT-MEK5: 102; MEKK2 mut-MEK5: -2; UBC13 polyUb: -7

How did O=C(NC1CCCCC1)c1csnn1 do in these assays?
DSG3 Ab inh: 96

How did CCOC(=O)c1nc2cc3n(c(C)c-2c1C)C(C)C(C)=C3C (stereo not drawn) do in these assays?
MEKK3 PB1 HTS: 127*; Apaf1 inhib: 5; DSG3 Ab inh: 124; MEKK2 WT-MEK5: 130; MEKK2 mut-MEK5: 21; UBC13 polyUb: 8

Results for Cc1cc(C)nc(NC(=NCCc2c[nH]c3ccccc23)NC(=O)Nc2ccc(Cl)c(Cl)c2)n1 ?
MEKK3 PB1 HTS: 109; Apaf1 inhib: 5; DSG3 Ab inh: 96; MEKK2 WT-MEK5: 49*; MEKK2 mut-MEK5: 47; UBC13 polyUb: -12

How did Cc1nn(Cc2ccc(F)cc2)c2sc(C(=O)Nc3ccccc3N3CCOCC3)cc12 do in these assays?
MEKK3 PB1 HTS: 102; Apaf1 inhib: 20; DSG3 Ab inh: 86*; MEKK2 WT-MEK5: 107; MEKK2 mut-MEK5: 3; UBC13 polyUb: 15

What do the screens show for `CC(SCC(=O)Nc1ccc(F)cc1)c1nc2ccccc2c(=O)[nH]1` (stereo not drawn)?
MEKK3 PB1 HTS: 103; Apaf1 inhib: 6; DSG3 Ab inh: 95; MEKK2 WT-MEK5: 106; MEKK2 mut-MEK5: 12; UBC13 polyUb: 6

Results for CC(C)(C)c1ccc(C(=O)N2CCN(CCNC(=O)C(=O)NCc3ccc(Cl)cc3)CC2)cc1 ?
MEKK3 PB1 HTS: 95; Apaf1 inhib: 33; DSG3 Ab inh: 96*; MEKK2 WT-MEK5: 98; MEKK2 mut-MEK5: 5; UBC13 polyUb: 3

How did COc1ccc(C)cc1-n1c(C)cc(C=O)c1C do in these assays?
MEKK3 PB1 HTS: 98; Apaf1 inhib: 3; DSG3 Ab inh: 102; MEKK2 WT-MEK5: 100; MEKK2 mut-MEK5: -5; UBC13 polyUb: -12

What do the screens show for `COc1cccc(C(=O)C2CCCN(C/C=C/c3ccccc3OC)C2)c1` (stereo not drawn)?
MEKK3 PB1 HTS: 105; Apaf1 inhib: 12; DSG3 Ab inh: 104; MEKK2 WT-MEK5: 98; MEKK2 mut-MEK5: -7; UBC13 polyUb: -5

How did Cc1ccc(NC(=O)c2cccc(C(=O)Nc3ccc(C)c(C)c3)n2)cc1C do in these assays?
MEKK3 PB1 HTS: 104; Apaf1 inhib: 12; DSG3 Ab inh: 109; MEKK2 WT-MEK5: 95; MEKK2 mut-MEK5: -1; UBC13 polyUb: -6

What do the screens show for `Cc1ccc(C(=O)c2c3ccc(N)cc3nn2CCC(N)=O)cc1`?
MEKK3 PB1 HTS: 97; Apaf1 inhib: 82*; DSG3 Ab inh: 89; MEKK2 WT-MEK5: 93; MEKK2 mut-MEK5: 1; UBC13 polyUb: -87

What do the screens show for `COc1ccccc1N(CC(O)CN1CCC(C)CC1)S(=O)(=O)c1ccccc1` (stereo not drawn)?
MEKK3 PB1 HTS: 98; Apaf1 inhib: 5; MEKK2 WT-MEK5: 101; MEKK2 mut-MEK5: 2; UBC13 polyUb: 6

Results for COc1ccc2[nH]c(=O)c(CN(C(=O)c3cccnc3)c3ccc(C)cc3C)cc2c1 ?
MEKK3 PB1 HTS: 102; Apaf1 inhib: -14; DSG3 Ab inh: 100; MEKK2 WT-MEK5: -3.0*; MEKK2 mut-MEK5: 4; UBC13 polyUb: 21

Results for ONc1cccnc1-n1nc(C(F)(F)F)cc1C(F)(F)F ?
MEKK3 PB1 HTS: 86; Apaf1 inhib: 47*; MEKK2 WT-MEK5: 79; MEKK2 mut-MEK5: -69; UBC13 polyUb: -49

Results for CCCCN1CN(Cc2ccccc2)CNC1=S ?
MEKK3 PB1 HTS: 108; Apaf1 inhib: 3; DSG3 Ab inh: 105; MEKK2 WT-MEK5: 96; MEKK2 mut-MEK5: -1; UBC13 polyUb: -9

How did COc1ccc(C(=O)c2sc3nc(-c4ccc(OC)cc4)ccc3c2N)cc1 do in these assays?
MEKK3 PB1 HTS: 104; Apaf1 inhib: 6; DSG3 Ab inh: 26*; MEKK2 WT-MEK5: 94; MEKK2 mut-MEK5: -1; UBC13 polyUb: -8

How did COc1cc(CN2CCN(Cc3ccc(C(F)(F)F)cc3)CC2)cc(OC)c1OC do in these assays?
MEKK3 PB1 HTS: 102; Apaf1 inhib: 14; DSG3 Ab inh: 103; MEKK2 WT-MEK5: 111; MEKK2 mut-MEK5: 4; UBC13 polyUb: -3

How did O=C(O)/C=C/C(=O)Nc1cccc2cccnc12 do in these assays?
MEKK3 PB1 HTS: 100; Apaf1 inhib: 5; DSG3 Ab inh: 88; MEKK2 WT-MEK5: 103; MEKK2 mut-MEK5: 4; UBC13 polyUb: -4

Results for O=C(CN1C(=O)c2cccnc2Oc2ccc(Cl)cc21)Nc1ccccc1F ?
MEKK3 PB1 HTS: 101; Apaf1 inhib: 17; DSG3 Ab inh: 118; MEKK2 WT-MEK5: 10*; MEKK2 mut-MEK5: 10; UBC13 polyUb: 4

How did Cc1ccc(C(=O)N/N=C\c2ccc(-c3ccc(Cl)cc3)o2)cn1 do in these assays?
MEKK3 PB1 HTS: 100; Apaf1 inhib: -4; DSG3 Ab inh: 92*; MEKK2 WT-MEK5: 96; MEKK2 mut-MEK5: -3; UBC13 polyUb: -4

What do the screens show for `Cc1cc(C)cc(NC(=O)CSc2nc3c(oc4ccccc43)c(=O)n2-c2ccccc2)c1`?
MEKK3 PB1 HTS: 124; Apaf1 inhib: 20; DSG3 Ab inh: 99; MEKK2 WT-MEK5: 98; MEKK2 mut-MEK5: 0; UBC13 polyUb: -29

Results for COc1cccc(Nc2nc(-c3sc(NC(=O)CC(C)C)nc3C)cs2)c1 ?
MEKK3 PB1 HTS: 105; Apaf1 inhib: 9; DSG3 Ab inh: 104; MEKK2 WT-MEK5: 109; MEKK2 mut-MEK5: 2; UBC13 polyUb: -17

Results for Cc1csc(-c2cnn(-c3ccccc3)c2NC(=O)c2cccc(F)c2)n1 ?
MEKK3 PB1 HTS: 104; Apaf1 inhib: 3; DSG3 Ab inh: 113; MEKK2 WT-MEK5: 101; MEKK2 mut-MEK5: -1; UBC13 polyUb: 0

Results for Cc1snc(S(=O)(=O)/C(C#N)=N/Nc2cccc(C(F)(F)F)c2)c1C#N ?
MEKK3 PB1 HTS: 96; Apaf1 inhib: 8; DSG3 Ab inh: 74*; MEKK2 WT-MEK5: 98; MEKK2 mut-MEK5: 0; UBC13 polyUb: -8

How did CS(=O)(=O)c1ccc(Cl)c(NC(=O)CSc2nnc(C3CC3)n2C2CC2)c1 do in these assays?
Apaf1 inhib: 1; DSG3 Ab inh: 112; UBC13 polyUb: 5

What do the screens show for `COc1cccc(NC(=O)c2cc(C(=O)Nc3cccc(OC)c3)n(C)n2)c1`?
MEKK3 PB1 HTS: 104; Apaf1 inhib: 41*; DSG3 Ab inh: 102; MEKK2 WT-MEK5: 108; MEKK2 mut-MEK5: 7; UBC13 polyUb: 4

Results for COc1cc(COCC(O)CN2CCN(CCN3C(=O)c4cccc5cccc(c45)C3=O)CC2)cc(OC)c1OC (stereo not drawn) ?
MEKK3 PB1 HTS: 91; Apaf1 inhib: -6; DSG3 Ab inh: 112; MEKK2 WT-MEK5: 95; MEKK2 mut-MEK5: -3; UBC13 polyUb: 26
